One data set concerns A549 subcutaneous tumors. In words: NIRF imaging and biodistribution in NSCLC subcutaneous tumor mouse model. The format is in vivo, BALB/c nude mice. In outline:
(§1)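 A549 cells in 100 µL PBS were injected subcutaneously into the left armpit of isoflurane-anaesthetised BALB/c nude mice, and tumours were sized by caliper (V=a2bπ/2). At about 100 mm3, mice (n=3) got the test compound (10 nmol) by tail vein. IVIS imaging ran from 1 h to several days, and tumour-to-background ratio was calculated. At 96 h, organs were excised, imaged, and organ-to-muscle fluorescence ratios averaged over 3 mice.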

Test in data set [1]: as above
The format is in vivo, BALB/c nude mice. Conditions: mouse, in vivo, iv, 10 nmol. In outline:
as §1

A further data set in a line: Water solubility. The format is physicochemical. The following applies: result in words.
Data set [2] relates to 4T1 lung metastatic nodules. In words: Imaging of experimental lung metastasis model. The format is in vivo, Balb/c mouse. The following applies: iRGD-ZW800 10 nmol, 4 h vs ICG 100 nmol, 24 h; result in words. The procedure, abridged: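 Balb/c mice received 4T1 cells by tail vein and were observed weekly. After four weeks, the test compound (10 nmol) was given by tail vein. The chest was opened 4 h later and the lungs were imaged with an intraoperative NIRF imager. Control mice got ICG (100 nmol) and were imaged the same way after 24 h.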

For data set [3], the system named is orthotopic LLC pulmonary xenografts. The data set can be described thus: Orthotopic pulmonary LLC tumor imaging and boundary analysis. The format is in vivo, C57BL/6 mice.

Where only a bound is given, the exact number is not on record here.

Take `CC1(C)C(/C=C/C2=C(Oc3ccc(CCC(=O)N[C@H]4CSSC[C@@H](C(=O)O)NC(=O)[C@H](CC(=O)O)NC(=O)[C@@H]5CCCN5C(=O)CNC(=O)[C@H](CCCCN)NC(=O)[C@H](CC(=O)O)NC(=O)CNC(=O)[C@H](CCCNC(=N)N)NC4=O)cc3)C(=C/C=C3/N(CCC[N+](C)(C)C)c4ccc(S(=O)(=O)O)cc4C3(C)C)/CCC2)=[N+](CCC[N+](C)(C)C)c2ccc(S(=O)(=O)O)cc21` [iRGD-ZW800]: the “peak tumor-to-background ratio (TBRmax)” value with A549 subcutaneous tumors (10 nmol per animal via tail vein, peak 96 h after injection, IVIS imaging, n=3) came to 4.3±1.04. The “Fluorescence intensity ratio Sp/M (spleen/muscle)” value in the data set with A549 subcutaneous tumors (ex vivo organs, 96 h after 10 nmol i.v., AVG of 3 mice, SD 0.19) is recorded as 0.85. For the same compound, in the data set on A549 subcutaneous tumors (ex vivo organs, 96 h after 10 nmol i.v., AVG of 3 mice, SD 0.58), the “Fluorescence intensity ratio In/M (intestine/muscle)” value is listed as 1.43. In the data set with A549 subcutaneous tumors (ex vivo organs, 96 h after 10 nmol i.v., AVG of 3 mice, SD 0.60), the “Fluorescence intensity ratio H/M (heart/muscle)” value is on record as 1.50. In addition, in the data set with A549 subcutaneous tumors (ex vivo organs, 96 h after 10 nmol i.v., AVG of 3 mice, SD 1.64), the “Fluorescence intensity ratio Ki/M (kidney/muscle)” value worked out at 4.57. For the same compound, the “Fluorescence intensity ratio St/M (stomach/muscle)” value with A549 subcutaneous tumors (ex vivo organs, 96 h after 10 nmol i.v., AVG of 3 mice, SD 1.85) was 3.67. The “Fluorescence intensity ratio Li/M (liver/muscle)” value in the data set on A549 subcutaneous tumors (ex vivo organs, 96 h after 10 nmol i.v., AVG of 3 mice, SD 2.55) came to 5.28. The “Fluorescence intensity ratio L/M (lung/muscle)” value with A549 subcutaneous tumors (ex vivo organs, 96 h after 10 nmol i.v., AVG of 3 mice, SD 2.67) is listed as 5.01. For the same compound, the “Fluorescence intensity ratio C/M (colon/muscle)” value with A549 subcutaneous tumors (ex vivo organs, 96 h after 10 nmol i.v., AVG of 3 mice, SD 3.74) is given as 6.80. In the data set on A549 subcutaneous tumors (in vivo, 10 nmol tail vein, imaged periodically over 6 days), this compound yielded an imaging window of at least 6 days. Moreover, in data set [1], the tissue to tissue ratio at 96 h worked out at 16.6. The water solubility result in the data set “Water solubility” was “good water solubility”; in “Water solubility” (listed as iRGD fluorescent tracer), “highly soluble in water”. Moreover, the “detection of metastatic lung nodules compared with ICG” value in data set [2] was “superior ability to detect more nodules”. Moreover, the “ratio of tumor to lung fluorescence intensity” value in data set [3] (10 nmol tail vein, 24 h, FLI-10B imaging, ImageJ, standard deviation 0.18) amounted to 2.2. The tumor background ratios entry in data set [3] (lung tumor imaging in C57BL/6J mice, all ratios) is “greater than 1.5”.

These data come from publication PMC11384490 (Translational Lung Cancer Research, 2024).
